Results reported in ChEMBL document CHEMBL1145462, “In vivo pharmacodynamic activity of the glycopeptide dalbavancin” (Antimicrob Agents Chemother, 2007).
Values after ≈ are worked out from the molar mass of the structure shown.

Key:
Streptococcus pneumoniae [1] = assay: Antibacterial activity against Streptococcus pneumoniae 1329 by microdilution method; format: functional
How it was run: (§1)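 MIC and MBC were determined by CLSI broth microdilution, in duplicate on at least two occasions. Staphylococci were grown in Mueller-Hinton broth and agar; pneumococci were plated on sheep blood agar.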

Streptococcus pneumoniae [2] = assay: Bactericidal activity against penicillin-susceptible Streptococcus pneumoniae ATCC 10813 infected neutropenic Swiss ICR mouse thigh infection model assessed as drug level causing 2-log reduction of bacterial count at 1.26 mg/kg, ip dosed every 36 hrs; format: functional; conditions: route intraperitoneal
How it was run: (§2)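 Neutropenic mice (cyclophosphamide ip 150 mg/kg day −4, 100 mg/kg day −1, then every 48 h) received 0.1 ml log-phase inoculum per thigh under halothane. Intraperitoneal dalbavancin started 2 h later and was given for 6 days at q12h, q24h, q36h or q72h, two mice per regimen. Thigh CFU were counted at 144 h. Endpoint doses relative to start-of-therapy counts came from Hill-model nonlinear regression and are expressed per 24 h.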

Staphylococcus aureus [3] = assay: AUC/MBC ratio of Staphylococcus aureus ATCC 25923 infected neutropenic mouse thigh infection model at 51.2 mg/kg, ip administered every 24 hrs by 1-log killing experiment; format: functional; conditions: route intraperitoneal
Mus musculus = assay: AUC in bacterial pathogen-infected neutropenic Swiss ICR mouse thigh infection model at 10 mg/kg, ip; format: ADME, organism-based; design: dose 10 mg/kg, route intraperitoneal; conditions: in vivo
How it was run: (§3)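 Thigh-infected neutropenic mice received single intraperitoneal doses (2.5, 5, 10, 20, 40, 80 mg/kg; 0.2 ml/dose). Blood was drawn by retroorbital aspiration from groups of three mice at 0.5, 1, 2, 4, 6, 24, 48, 72 and 96 h. Plasma levels were measured by microbiologic assay with Bacillus subtilis (detection limit 0.10 mg/liter). Noncompartmental analysis was used: half-life by linear least-squares regression, AUC by trapezoidal rule.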

Streptococcus pneumoniae [4] = assay: Bactericidal activity against penicillin-susceptible Streptococcus pneumoniae ATCC 10813 infected neutropenic Swiss ICR mouse thigh infection model assessed as drug level causing 1-log reduction of bacterial count at 0.71 mg/kg, ip dosed every 72 hrs; format: functional; conditions: route intraperitoneal; how it was run: as §2
Streptococcus pneumoniae [5] = assay: AUC/MIC ratio of Streptococcus pneumoniae 1396 infected neutropenic mouse thigh infection model at 0.69 mg/kg, ip administered every 72 hrs by 2-log killing experiment; conditions: route intraperitoneal
Staphylococcus aureus [6] = assay: AUC/MBC ratio of Staphylococcus aureus Smith infected neutropenic mouse thigh infection model at 33.5 mg/kg, ip administered every 24 hrs by static effect experiment; format: functional; conditions: route intraperitoneal
[7] = AUC in bacterial pathogen-infected neutropenic Swiss ICR mouse thigh infection model at 40 mg/kg, ip; format: ADME, organism-based; design: dose 40 mg/kg, route intraperitoneal; conditions: in vivo; how it was run: as §3
Streptococcus pneumoniae [8] = assay: Bactericidal activity in Streptococcus pneumoniae ATCC 10813 infected neutropenic mouse thigh infection model assessed as drug level causing 1-log reduction of bacterial count at 4.13 mg/kg/6days; format: functional
[9] = Half life in bacterial pathogen-infected neutropenic Swiss ICR mouse thigh infection model at 2.5 mg/kg, ip; format: ADME, organism-based; design: dose 2.5 mg/kg, route intraperitoneal; conditions: in vivo
How it was run: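 Single ip dose (0.2 ml) given to thigh-infected neutropenic ICR Swiss mice. Retro-orbital blood taken from groups of three at 0.5–96 h; plasma assayed microbiologically with Bacillus subtilis (detection limit 0.10 mg/liter). Half-life derived by linear least-squares regression within a noncompartmental analysis.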

Staphylococcus aureus [10] = assay: Antibacterial activity against Staphylococcus aureus Smith by microdilution method; format: functional
How it was run: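 MICs in duplicate on at least two occasions by standard CLSI broth microdilution; S. aureus grown and quantified in Mueller-Hinton broth/agar.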

Staphylococcus aureus [11] = assay: AUC/MIC ratio of Staphylococcus aureus Smith infected neutropenic mouse thigh infection model at 73.5 mg/kg, ip administered every 24 hrs by 2-log killing experiment; format: functional; conditions: route intraperitoneal
Staphylococcus aureus [12] = assay: Bactericidal activity against […] Staphylococcus aureus ATCC 29213 infected neutropenic Swiss ICR mouse thigh infection model assessed as drug level causing 2-log reduction of bacterial count at 10 mg/kg, ip dosed every 72 hrs; format: functional; conditions: route intraperitoneal
Staphylococcus aureus [13] = assay: Antibacterial activity against methicillin-resistant Staphylococcus aureus in presence of 95% mouse serum; format: functional
How it was run: (§4)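 MIC determined in broth, heat-treated (100°C, 30 min) 95% mouse serum, and 95% mouse serum ultrafiltrate, using arithmetic dilutions of 0.02 mg/liter per tube. Protein binding estimated as (MIC in 95% serum − MIC in ultrafiltrate)/MIC in 95% serum.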

Streptococcus pneumoniae [14] = assay: Bactericidal activity in Streptococcus pneumoniae ATCC 10813 infected neutropenic mouse thigh infection model assessed as drug level causing 2-log reduction of bacterial count at 4.13 mg/kg/6days; format: functional
Staphylococcus aureus [15] = assay: Antibacterial activity against Staphylococcus aureus 307109 by microdilution method; format: functional; how it was run: as §1
Streptococcus pneumoniae [16] = assay: AUC/MIC ratio of Streptococcus pneumoniae 1199 infected neutropenic mouse thigh infection model at 0.85 mg/kg, ip administered every 72 hrs by 1-log killing experiment; format: functional; conditions: route intraperitoneal
Staphylococcus aureus [17] = assay: AUC/MIC ratio of Staphylococcus aureus ATCC 25923 infected neutropenic mouse thigh infection model at 214 mg/kg, ip administered every 72 hrs by 2-log killing experiment; format: functional; conditions: route intraperitoneal
Staphylococcus aureus [18] = assay: AUC/MIC ratio of methicillin-resistant Staphylococcus aureus infected neutropenic mouse thigh infection model at 37.7 mg/kg, ip administered every 24 hrs by static effect experiment; format: functional; conditions: route intraperitoneal
Streptococcus pneumoniae [19] = assay: Bactericidal activity in Streptococcus pneumoniae ATCC 10813 infected non-neutropenic mouse thigh infection model assessed as drug level causing 2-log reduction of bacterial count at 2.03 mg/kg/6days; format: functional
Staphylococcus aureus [20] = assay: AUC/MBC ratio of Staphylococcus aureus Smith infected neutropenic mouse thigh infection model at 148 mg/kg, ip administered every 72 hrs by 2-log killing experiment; format: functional; conditions: route intraperitoneal
Staphylococcus aureus [21] = assay: AUC/MIC ratio of Staphylococcus aureus ATCC 25923 infected neutropenic mouse thigh infection model at 185 mg/kg, ip administered every 72 hrs by 1-log killing experiment; format: functional; conditions: route intraperitoneal
Streptococcus pneumoniae [22] = assay: AUC/MIC ratio of Streptococcus pneumoniae 1329 infected neutropenic mouse thigh infection model at 1.18 mg/kg, ip administered every 24 hrs by 1-log killing experiment; format: functional; conditions: route intraperitoneal
Staphylococcus aureus [23] = assay: Bactericidal activity against […] Staphylococcus aureus ATCC 29213 infected neutropenic Swiss ICR mouse thigh infection model assessed as drug level causing 1-log reduction of bacterial count at 15 mg/kg, ip dosed every 36 hrs; format: functional; conditions: route intraperitoneal
Staphylococcus aureus [24] = assay: AUC/MBC ratio of Staphylococcus aureus ATCC 25923 infected neutropenic mouse thigh infection model at 60 mg/kg, ip administered every 24 hrs by 2-log killing experiment; format: functional; conditions: route intraperitoneal
Streptococcus pneumoniae [25] = assay: AUC/MIC ratio of Streptococcus pneumoniae 1199 infected neutropenic mouse thigh infection model at 0.49 mg/kg, ip administered every 24 hrs by 1-log killing experiment; format: functional; conditions: route intraperitoneal
Staphylococcus aureus [26] = assay: Antibacterial activity against Staphylococcus aureus ATCC 25923 in presence of 95% mouse serum ultrafiltrate; format: functional; how it was run: as §4

## CN[C@H]1C(=O)N[C@@H]2Cc3ccc(cc3)Oc3cc4cc(c3O[C@@H]3O[C@H](C(=O)O)[C@@H](O)[C@H](O)[C@H]3NC(=O)CCCCCCCCC(C)C)Oc3ccc(cc3Cl)[C@@H](O)[C@@H]3NC(=O)[C@H](NC(=O)[C@@H]4NC(=O)[C@@H](NC2=O)c2cc(cc(O)c2Cl)Oc2cc1ccc2O)c1ccc(O)c(c1)-c1c(O[C@H]2O[C@H](CO)[C@@H](O)[C@H](O)[C@@H]2O)cc(O)cc1[C@@H](C(=O)NCCCN(C)C)NC3=O [DALBAVANCIN]
Streptococcus pneumoniae [1]
  MBC: 0.008 µg/mL (≈ 0.0044 µM)
  MIC: 0.008 µg/mL (≈ 0.0044 µM)
Streptococcus pneumoniae [2]
  Activity: 1.81
Staphylococcus aureus [3]
  Ratio: 60
Mus musculus
  AUC: 579 µg·h/mL
Streptococcus pneumoniae [4]
  Activity: 0.77
Streptococcus pneumoniae [5]
  RatioAUC/MIC: 4.8
Staphylococcus aureus [6]
  Ratio: 75
[7]
  AUC: 10600 µg·h/mL
Streptococcus pneumoniae [8]
  Activity: 4.38
[9]
  half-life: 13.1 h
Staphylococcus aureus [10]
  MBC: 0.25 µg/mL (≈ 0.138 µM)
  MIC: 0.06 µg/mL (≈ 0.033 µM)
Staphylococcus aureus [11]
  RatioAUC/MIC: 361
Staphylococcus aureus [12]
  Activity: 128
Staphylococcus aureus [13]
  MIC: 32 µg/mL
Streptococcus pneumoniae [14]
  Activity: 4.62
Staphylococcus aureus [15]
  MBC: 0.12 µg/mL (≈ 0.0661 µM)
  MIC: 0.06 µg/mL (≈ 0.033 µM)
Streptococcus pneumoniae [16]
  RatioAUC/MIC: 12.1
Staphylococcus aureus [17]
  RatioAUC/MIC: 367
Staphylococcus aureus [18]
  RatioAUC/MIC: 374
Streptococcus pneumoniae [19]
  Activity: 2.66
Staphylococcus aureus [20]
  Ratio: 122
Staphylococcus aureus [21]
  RatioAUC/MIC: 317
Streptococcus pneumoniae [22]
  RatioAUC/MIC: 23.5
Staphylococcus aureus [23]
  Activity: 36
Staphylococcus aureus [24]
  Ratio: 69.3
Streptococcus pneumoniae [25]
  RatioAUC/MIC: 19.4
Staphylococcus aureus [26]
  MIC: 0.5 µg/mL
